Reference: ChEMBL document CHEMBL1141640, “Cyclic guanidines as dual 5-HT5A/5-HT7 receptor ligands: optimising brain penetration” (Bioorg Med Chem Lett, 2008)

What was measured:
[1] = target: T1, 5-hydroxytryptamine receptor 2C (Homo sapiens, UniProt P28335); assay: Binding affinity to 5HT2C receptor
T1 sequence (P28335 whole entry): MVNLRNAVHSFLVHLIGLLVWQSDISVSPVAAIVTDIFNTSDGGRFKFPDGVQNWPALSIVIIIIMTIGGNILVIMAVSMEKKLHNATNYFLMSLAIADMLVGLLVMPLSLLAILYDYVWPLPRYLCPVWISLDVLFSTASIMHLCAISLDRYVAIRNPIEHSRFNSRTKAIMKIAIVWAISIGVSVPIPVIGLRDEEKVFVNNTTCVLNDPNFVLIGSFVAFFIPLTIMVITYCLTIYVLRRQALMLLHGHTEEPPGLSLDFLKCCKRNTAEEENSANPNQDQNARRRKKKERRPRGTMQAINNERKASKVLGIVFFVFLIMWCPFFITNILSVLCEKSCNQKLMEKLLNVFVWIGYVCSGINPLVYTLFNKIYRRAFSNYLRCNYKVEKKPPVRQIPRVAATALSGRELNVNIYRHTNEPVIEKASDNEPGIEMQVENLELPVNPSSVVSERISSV

[2] = target: T2, 5-hydroxytryptamine receptor 1A (Homo sapiens, UniProt P08908); assay: Binding affinity to 5HT1A receptor
T2 sequence (P08908 whole entry): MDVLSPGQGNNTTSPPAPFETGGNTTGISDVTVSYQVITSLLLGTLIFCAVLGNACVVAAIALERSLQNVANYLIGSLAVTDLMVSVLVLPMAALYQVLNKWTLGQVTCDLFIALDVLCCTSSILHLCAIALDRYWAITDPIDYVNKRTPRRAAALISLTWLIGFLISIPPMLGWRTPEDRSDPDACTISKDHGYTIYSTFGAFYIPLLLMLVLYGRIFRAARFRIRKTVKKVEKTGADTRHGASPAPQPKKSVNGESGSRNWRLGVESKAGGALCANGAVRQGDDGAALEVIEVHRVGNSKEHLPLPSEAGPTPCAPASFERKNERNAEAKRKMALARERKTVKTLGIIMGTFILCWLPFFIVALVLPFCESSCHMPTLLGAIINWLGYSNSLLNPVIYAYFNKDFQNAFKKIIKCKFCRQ

[3] = target: 5-hydroxytryptamine receptor 7 (Homo sapiens, UniProt P34969); assay: Binding affinity to human 5HT7 receptor
Chain of 5-hydroxytryptamine receptor 7 (P34969 whole entry): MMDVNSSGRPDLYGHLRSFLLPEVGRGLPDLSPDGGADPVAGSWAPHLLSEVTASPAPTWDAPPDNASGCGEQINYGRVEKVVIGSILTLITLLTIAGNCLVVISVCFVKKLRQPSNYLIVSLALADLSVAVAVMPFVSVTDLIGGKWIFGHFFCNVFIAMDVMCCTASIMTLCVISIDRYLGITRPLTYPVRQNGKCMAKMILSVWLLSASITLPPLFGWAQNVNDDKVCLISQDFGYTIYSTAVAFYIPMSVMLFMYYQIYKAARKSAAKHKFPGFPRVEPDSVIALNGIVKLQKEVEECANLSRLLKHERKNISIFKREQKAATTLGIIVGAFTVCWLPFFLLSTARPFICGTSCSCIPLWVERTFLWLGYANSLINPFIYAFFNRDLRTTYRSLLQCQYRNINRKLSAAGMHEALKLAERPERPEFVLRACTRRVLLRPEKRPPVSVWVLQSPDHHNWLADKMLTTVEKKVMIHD

[4] = target: 5-hydroxytryptamine receptor 5A (Homo sapiens, UniProt P47898); assay: Binding affinity to human 5HT5A receptor; settings: read-out: Ki
Chain of 5-hydroxytryptamine receptor 5A (Homo sapiens, UniProt P47898) (P47898 whole entry): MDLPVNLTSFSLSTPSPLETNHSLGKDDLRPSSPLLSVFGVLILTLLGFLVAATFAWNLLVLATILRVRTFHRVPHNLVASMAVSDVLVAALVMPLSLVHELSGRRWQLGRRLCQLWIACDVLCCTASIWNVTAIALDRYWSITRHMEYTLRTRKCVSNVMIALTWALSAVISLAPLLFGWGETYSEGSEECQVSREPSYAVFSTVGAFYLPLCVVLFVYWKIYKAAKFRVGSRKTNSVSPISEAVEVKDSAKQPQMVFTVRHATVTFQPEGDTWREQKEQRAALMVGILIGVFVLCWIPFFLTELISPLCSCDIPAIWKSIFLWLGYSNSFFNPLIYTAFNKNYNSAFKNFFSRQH

[5] = Selectivity for human 5HT5A receptor over 5HT2A receptor
[6] = Dissociation constant, pKa of the compound; type: physicochemical
[7] = Selectivity for human 5HT5A receptor over 5HT3 receptor
[8] = Distribution coefficient, log D of the compound; type: physicochemical; settings: octanol/water
Method in brief: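 Lipophilicity reported as log D at pH 7.4 (log D7.4), measured alongside the guanidine pKa.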

[9] = Selectivity for human 5HT5A receptor over 5HT6 receptor
[10] = target: T3, 5-hydroxytryptamine receptor 1D (Homo sapiens, UniProt P28221); assay: Binding affinity to 5HT1D receptor
T3 sequence (P28221 whole entry): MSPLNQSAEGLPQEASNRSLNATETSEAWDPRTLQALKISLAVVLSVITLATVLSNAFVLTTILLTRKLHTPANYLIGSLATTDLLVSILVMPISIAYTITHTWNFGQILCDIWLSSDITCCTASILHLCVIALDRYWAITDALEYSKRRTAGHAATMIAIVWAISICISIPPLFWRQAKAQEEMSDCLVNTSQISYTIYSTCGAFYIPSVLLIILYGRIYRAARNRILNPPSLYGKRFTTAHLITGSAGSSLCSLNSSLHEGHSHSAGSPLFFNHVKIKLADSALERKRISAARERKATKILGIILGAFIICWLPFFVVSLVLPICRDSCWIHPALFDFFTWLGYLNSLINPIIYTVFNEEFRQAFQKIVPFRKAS

Histamine H1 receptor = Histamine H1 receptor (Homo sapiens, UniProt P35367); assay: Binding affinity to histamine H1 receptor
Chain of Histamine H1 receptor (P35367 whole entry): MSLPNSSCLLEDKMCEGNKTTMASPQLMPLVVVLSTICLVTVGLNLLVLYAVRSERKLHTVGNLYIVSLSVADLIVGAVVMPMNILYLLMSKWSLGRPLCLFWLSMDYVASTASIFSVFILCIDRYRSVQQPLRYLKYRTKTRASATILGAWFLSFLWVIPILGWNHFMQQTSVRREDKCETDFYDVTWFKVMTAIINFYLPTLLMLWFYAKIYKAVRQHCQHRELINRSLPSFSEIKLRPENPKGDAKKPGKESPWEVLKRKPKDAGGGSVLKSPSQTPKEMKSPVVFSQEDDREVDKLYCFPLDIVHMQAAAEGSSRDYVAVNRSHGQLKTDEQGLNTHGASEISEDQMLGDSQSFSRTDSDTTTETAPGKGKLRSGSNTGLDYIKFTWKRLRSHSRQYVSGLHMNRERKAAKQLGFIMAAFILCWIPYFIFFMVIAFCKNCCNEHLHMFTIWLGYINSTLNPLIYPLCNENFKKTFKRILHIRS

[11] = target: 5-hydroxytryptamine receptor 5A (Rattus norvegicus, UniProt P35364); assay: Binding affinity to rat 5HT5A receptor
Chain of 5-hydroxytryptamine receptor 5A (Rattus norvegicus, UniProt P35364) (P35364 whole entry): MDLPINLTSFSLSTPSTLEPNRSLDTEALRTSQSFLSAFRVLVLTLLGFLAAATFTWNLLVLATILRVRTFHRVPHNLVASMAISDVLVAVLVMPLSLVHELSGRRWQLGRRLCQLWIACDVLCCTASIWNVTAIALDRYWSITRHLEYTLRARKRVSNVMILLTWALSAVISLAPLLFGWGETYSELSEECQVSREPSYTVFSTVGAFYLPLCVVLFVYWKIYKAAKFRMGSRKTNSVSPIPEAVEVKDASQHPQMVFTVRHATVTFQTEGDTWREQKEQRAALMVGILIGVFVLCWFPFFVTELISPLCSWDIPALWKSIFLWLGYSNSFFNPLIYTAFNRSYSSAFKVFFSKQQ

[12] = target: T4, 5-hydroxytryptamine receptor 3A (Homo sapiens, UniProt P46098); assay: Binding affinity to human 5HT3 receptor
T4 sequence (P46098 whole entry): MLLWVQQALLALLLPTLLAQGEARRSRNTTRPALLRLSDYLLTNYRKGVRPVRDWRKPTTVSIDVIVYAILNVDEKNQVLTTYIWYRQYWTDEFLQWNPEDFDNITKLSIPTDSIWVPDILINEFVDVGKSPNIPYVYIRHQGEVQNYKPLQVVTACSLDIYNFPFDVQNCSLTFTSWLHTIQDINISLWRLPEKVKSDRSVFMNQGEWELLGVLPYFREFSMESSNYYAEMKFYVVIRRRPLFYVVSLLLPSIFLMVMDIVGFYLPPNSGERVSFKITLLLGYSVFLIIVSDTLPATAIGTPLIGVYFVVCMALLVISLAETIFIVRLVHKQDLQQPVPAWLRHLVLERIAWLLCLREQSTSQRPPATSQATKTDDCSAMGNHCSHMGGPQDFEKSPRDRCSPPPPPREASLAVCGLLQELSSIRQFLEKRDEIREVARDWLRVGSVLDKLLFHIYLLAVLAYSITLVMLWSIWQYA

[13] = target: 5-hydroxytryptamine receptor 6 (Homo sapiens, UniProt P50406); assay: Binding affinity to human 5HT6 receptor
Chain of 5-hydroxytryptamine receptor 6 (P50406 whole entry): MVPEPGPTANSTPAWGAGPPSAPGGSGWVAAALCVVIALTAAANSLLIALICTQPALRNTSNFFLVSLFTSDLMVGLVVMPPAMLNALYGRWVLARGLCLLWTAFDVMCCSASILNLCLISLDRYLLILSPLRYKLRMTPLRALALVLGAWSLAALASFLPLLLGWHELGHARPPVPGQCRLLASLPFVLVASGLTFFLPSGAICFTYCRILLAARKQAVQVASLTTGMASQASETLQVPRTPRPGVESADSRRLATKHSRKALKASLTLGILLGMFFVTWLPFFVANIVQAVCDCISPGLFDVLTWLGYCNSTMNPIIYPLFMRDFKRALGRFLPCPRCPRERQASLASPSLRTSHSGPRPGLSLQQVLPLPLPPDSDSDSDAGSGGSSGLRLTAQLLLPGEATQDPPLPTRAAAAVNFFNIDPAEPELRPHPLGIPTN

[14] = target: T2, 5-hydroxytryptamine receptor 1A; assay: Binding affinity to human 5HT1A receptor
[15] = target: T3, 5-hydroxytryptamine receptor 1D; assay: Binding affinity to human 5HT1D receptor
[16] = target: T1, 5-hydroxytryptamine receptor 2C; assay: Binding affinity to human 5HT2C receptor
[17] = target: 5-hydroxytryptamine receptor 2A (Homo sapiens, UniProt P28223); assay: Binding affinity to human 5HT2A receptor
Chain of 5-hydroxytryptamine receptor 2A (P28223 whole entry): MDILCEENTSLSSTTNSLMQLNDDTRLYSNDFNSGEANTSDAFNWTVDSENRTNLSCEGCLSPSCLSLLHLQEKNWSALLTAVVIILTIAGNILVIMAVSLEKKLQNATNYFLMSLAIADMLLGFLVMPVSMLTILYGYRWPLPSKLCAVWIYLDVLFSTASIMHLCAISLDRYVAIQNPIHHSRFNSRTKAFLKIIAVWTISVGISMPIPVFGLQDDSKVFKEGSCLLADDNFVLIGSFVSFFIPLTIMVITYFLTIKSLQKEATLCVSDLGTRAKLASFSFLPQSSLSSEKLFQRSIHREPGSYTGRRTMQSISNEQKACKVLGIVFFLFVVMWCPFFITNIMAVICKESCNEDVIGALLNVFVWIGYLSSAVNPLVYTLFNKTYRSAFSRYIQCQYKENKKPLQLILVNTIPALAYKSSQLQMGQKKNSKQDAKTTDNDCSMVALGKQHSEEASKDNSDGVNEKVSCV

| Ki [1] [nM] | Ki [2] [nM] | Ki [3] [nM] | Ki [4] [nM] | Selectivity ratio [5] | pKa [6] | Selectivity ratio [7] | logD [8] | Selectivity ratio [9] | Ki [10] [nM] | SMILES | other results |
| --- | --- | --- | --- | --- | --- | --- | --- | --- | --- | --- | --- |
| 2150 | 240 | 4.2 | 22.2 | > 30 | 10.2 | > 30 | 0.1 | > 30 | 82 | CC(C)Oc1cccc2c1N=C(NCC(F)F)NC2C (centres undefined) | – |
| – | – | – | 196 | – | 10.8 | – | -0.9 | – | – | CCNC1=Nc2ccccc2C(C)N1 (centres undefined) | – |
| 675 | 87 | 366 | 33.4 | > 30 | 7.8 | > 30 | 3 | > 30 | > 10000 | CC1NC(NCC(F)F)=Nc2c(Cl)ccc(Cl)c21 (centres undefined) | – |
| – | – | – | 124 | – | – | – | 1.3 | – | – | CC1NC(NCCC2CCCCC2)=Nc2ccccc21 (centres undefined) | – |
| – | – | – | 279 | – | – | – | -0.1 | – | – | CC1NC(NC2CCCCN(C)C2=O)=Nc2ccccc21 (centres undefined) | – |
| 162 | 124 | 23.3 | – | > 30 | 8.5 | > 30 | 2.7 | > 30 | 630 | CC1NC(NCC(F)F)=Nc2ccc(Cl)c(Cl)c21 (centres undefined) | Ki (Histamine H1 receptor): 18.3 nM |
| 238 | 612 | 1700 | 504 | – | 8.5 | – | 2.7 | – | > 10000 | C[C@H]1NC(NCC(F)F)=Nc2ccc(Cl)c(Cl)c21 | – |
| – | – | – | 241 | – | – | – | 0.1 | – | – | CCCOCCNC1=Nc2ccccc2C(C)N1 (centres undefined) | – |
| – | – | – | 415 | – | – | – | – | – | – | C[C@H]1NC(N)=Nc2cccc(Cl)c21 | – |
| 233 | 348 | 17.6 | 22.2 | > 30 | 8.9 | > 30 | 1.5 | > 30 | 1810 | COc1c(Cl)ccc2c1C(C)NC(NCC(F)F)=N2 (centres undefined) | – |
| – | – | – | 37 | – | – | – | 1 | – | – | CC1NC(NCC2COc3ccccc3O2)=Nc2ccccc21 (centres undefined) | – |
| 1660 | 53 | 38.9 | – | > 30 | 10.2 | > 30 | -0.5 | > 30 | 747 | COc1cccc2c1N=C(NCC(F)F)NC2C (centres undefined) | – |
| – | – | – | 163 | – | – | – | -0.6 | – | – | CC1NC(NC[C@H]2CCCO2)=Nc2ccccc21 (some centres undefined) | – |
| – | – | 6 | 1.6 | – | – | – | – | – | – | C[C@@H]1NC(N)=Nc2cccc(Cl)c21 | Ki [11]: 1.3 nM; Ki [12]: 1060 nM; Ki [13]: 1030 nM; Ki [14]: 95.2 nM; Ki [15]: 1100 nM; Ki [16]: 55 nM; Ki [17]: 257 nM |
